≈ marks a conversion by molar mass, not a printed value.
Key:
Format in all cases: functional
Bacillus subtilis = assay: Antibacterial activity against penicillin-susceptible Bacillus subtilis ATCC 9372 incubated for 24 hrs by broth dilution method; settings: ATCC 9372, 24 h
Procedure, shortened: (§1)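 CLSI broth microdilution in cation-adjusted Mueller-Hinton broth. Twofold dilutions spanned 0.25–128 or 0.5–256 µg/mL, with CAM and AZM as controls. Log-phase bacteria were added and incubated 24 h at 37 °C. MIC was read by turbidity as the concentration of the last clear well.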

Streptococcus pyogenes [1] = assay: Antibacterial activity against erythromycin-resistant Streptococcus pyogenes 2 clinical isolate incubated for 24 hrs by broth dilution method
Streptococcus pneumoniae [2] = assay: Antibacterial activity against erythromycin-resistant Streptococcus pneumoniae B1 expressing the ermB incubated for 24 hrs by broth dilution method
Staphylococcus aureus [3] = assay: Antibacterial activity against erythromycin-susceptible Staphylococcus aureus ATCC 25923 incubated for 24 hrs by broth dilution method; settings: ATCC 25923, 24 h; procedure, shortened: as §1
Escherichia coli = assay: Antibacterial activity against penicillin-susceptible Escherichia coli ATCC 25922 incubated for 24 hrs by broth dilution method; settings: ATCC 25922, 24 h; procedure, shortened: as §1
Staphylococcus aureus [4] = assay: Antibacterial activity against penicillin-resistant Staphylococcus aureus ATCC 31007 incubated for 24 hrs by broth dilution method; settings: ATCC 31007, 24 h
Streptococcus pyogenes [5] = assay: Antibacterial activity against erythromycin-susceptible Streptococcus pyogenes 1 clinical isolate incubated for 24 hrs by broth dilution method; procedure, shortened: as §1
Staphylococcus aureus [6] = assay: Antibacterial activity against methicillin-resistant Staphylococcus aureus ATCC 43300 incubated for 24 hrs by broth dilution method; settings: ATCC 43300, 24 h
Pseudomonas aeruginosa = assay: Antibacterial activity against penicillin-susceptible Pseudomonas aeruginosa ATCC 27853 incubated for 24 hrs by broth dilution method; settings: ATCC 27853, 24 h; procedure, shortened: as §1
Streptococcus pneumoniae [7] = assay: Antibacterial activity against erythromycin-resistant Streptococcus pneumoniae AB11 expressing the ermB and mefA incubated for 24 hrs by broth dilution method

Structure (SMILES)	MIC (Bacillus subtilis)	MIC (Streptococcus pyogenes [1])	MIC (Streptococcus pneumoniae [2])	MIC (Staphylococcus aureus [3])	MIC (Escherichia coli)	MIC (Staphylococcus aureus [4])	MIC (Streptococcus pyogenes [5])	MIC (Staphylococcus aureus [6])	MIC (Pseudomonas aeruginosa)	MIC (Streptococcus pneumoniae [7])
CO[C@]1(C)C[C@@H](C)[C@H](O)[C@H](C)CN(C)C[C@H](COCc2cn(-c3ccc(OC(F)(F)F)cc3)nn2)OC(=O)[C@H](C)[C@@H](O[C@H]2C[C@@](C)(OC)[C@@H](O)[C@H](C)O2)[C@H](C)[C@H]1O[C@@H]1O[C@H](C)C[C@H](N(C)C)[C@H]1O	1 µg/mL (≈ 1.02 µM)	32 µg/mL (≈ 32.8 µM)	128 µg/mL (≈ 131 µM)	2 µg/mL (≈ 2.05 µM)	64 µg/mL (≈ 65.6 µM)	128 µg/mL (≈ 131 µM)	2 µg/mL (≈ 2.05 µM)	128 µg/mL (≈ 131 µM)	16 µg/mL (≈ 16.4 µM)	32 µg/mL (≈ 32.8 µM)
CO[C@]1(C)C[C@@H](C)[C@H](O)[C@H](C)CN(C)[C@@H](Cn2cc(-c3ccccn3)nn2)COC(=O)[C@H](C)[C@@H](O[C@H]2C[C@@](C)(OC)[C@@H](O)[C@H](C)O2)[C@H](C)[C@H]1O[C@@H]1O[C@H](C)C[C@H](N(C)C)[C@H]1O	32 µg/mL (≈ 37.1 µM)	256 µg/mL (≈ 297 µM)	> 256 µg/mL	64 µg/mL (≈ 74.2 µM)	> 128 µg/mL	> 256 µg/mL	16 µg/mL (≈ 18.5 µM)	> 256 µg/mL	> 128 µg/mL	256 µg/mL (≈ 297 µM)
CO[C@]1(C)C[C@@H](C)[C@H](O)[C@H](C)CN(C)C[C@H](COCc2cn(-c3ccc(C(C)C)cc3)nn2)OC(=O)[C@H](C)[C@@H](O[C@H]2C[C@@](C)(OC)[C@@H](O)[C@H](C)O2)[C@H](C)[C@H]1O[C@@H]1O[C@H](C)C[C@H](N(C)C)[C@H]1O	0.5 µg/mL (≈ 0.535 µM)	32 µg/mL (≈ 34.3 µM)	64 µg/mL (≈ 68.5 µM)	1 µg/mL (≈ 1.07 µM)	64 µg/mL (≈ 68.5 µM)	128 µg/mL (≈ 137 µM)	1 µg/mL (≈ 1.07 µM)	64 µg/mL (≈ 68.5 µM)	16 µg/mL (≈ 17.1 µM)	32 µg/mL (≈ 34.3 µM)
CCc1ccc(-n2cc(COC[C@@H]3CN(C)C[C@@H](C)[C@@H](O)[C@H](C)C[C@@](C)(OC)[C@H](O[C@@H]4O[C@H](C)C[C@H](N(C)C)[C@H]4O)[C@@H](C)[C@H](O[C@H]4C[C@@](C)(OC)[C@@H](O)[C@H](C)O4)[C@@H](C)C(=O)O3)nn2)cc1	2 µg/mL (≈ 2.17 µM)	32 µg/mL (≈ 34.8 µM)	32 µg/mL (≈ 34.8 µM)	4 µg/mL (≈ 4.35 µM)	128 µg/mL (≈ 139 µM)	64 µg/mL (≈ 69.6 µM)	4 µg/mL (≈ 4.35 µM)	64 µg/mL (≈ 69.6 µM)	128 µg/mL (≈ 139 µM)	32 µg/mL (≈ 34.8 µM)
CO[C@]1(C)C[C@@H](C)[C@H](O)[C@H](C)CN(C)[C@@H](Cn2cc(-c3ccc(F)cc3)nn2)COC(=O)[C@H](C)[C@@H](O[C@H]2C[C@@](C)(OC)[C@@H](O)[C@H](C)O2)[C@H](C)[C@H]1O[C@@H]1O[C@H](C)C[C@H](N(C)C)[C@H]1O	32 µg/mL (≈ 36.4 µM)	128 µg/mL (≈ 145 µM)	256 µg/mL (≈ 291 µM)	64 µg/mL (≈ 72.7 µM)	> 128 µg/mL	128 µg/mL (≈ 145 µM)	16 µg/mL (≈ 18.2 µM)	128 µg/mL (≈ 145 µM)	> 128 µg/mL	128 µg/mL (≈ 145 µM)
COc1cccc(-n2cc(COC[C@@H]3CN(C)C[C@@H](C)[C@@H](O)[C@H](C)C[C@@](C)(OC)[C@H](O[C@@H]4O[C@H](C)C[C@H](N(C)C)[C@H]4O)[C@@H](C)[C@H](O[C@H]4C[C@@](C)(OC)[C@@H](O)[C@H](C)O4)[C@@H](C)C(=O)O3)nn2)c1	2 µg/mL (≈ 2.17 µM)	64 µg/mL (≈ 69.4 µM)	128 µg/mL (≈ 139 µM)	2 µg/mL (≈ 2.17 µM)	128 µg/mL (≈ 139 µM)	256 µg/mL (≈ 278 µM)	2 µg/mL (≈ 2.17 µM)	256 µg/mL (≈ 278 µM)	128 µg/mL (≈ 139 µM)	64 µg/mL (≈ 69.4 µM)
CO[C@]1(C)C[C@@H](C)[C@H](O)[C@H](C)CN(C)C[C@H](Cn2cc(-c3ccccn3)nn2)OC(=O)[C@H](C)[C@@H](O[C@H]2C[C@@](C)(OC)[C@@H](O)[C@H](C)O2)[C@H](C)[C@H]1O[C@@H]1O[C@H](C)C[C@H](N(C)C)[C@H]1O	2 µg/mL (≈ 2.32 µM)	128 µg/mL (≈ 148 µM)	> 256 µg/mL	4 µg/mL (≈ 4.63 µM)	128 µg/mL (≈ 148 µM)	> 256 µg/mL	1 µg/mL (≈ 1.16 µM)	> 256 µg/mL	64 µg/mL (≈ 74.2 µM)	256 µg/mL (≈ 297 µM)
CO[C@]1(C)C[C@@H](C)[C@H](O)[C@H](C)CN(C)[C@H](Cn2cc(-c3ccc(Cl)cc3)nn2)COC(=O)[C@H](C)[C@@H](O[C@H]2C[C@@](C)(OC)[C@@H](O)[C@H](C)O2)[C@H](C)[C@H]1O[C@@H]1O[C@H](C)C[C@H](N(C)C)[C@H]1O	8 µg/mL (≈ 8.92 µM)	32 µg/mL (≈ 35.7 µM)	64 µg/mL (≈ 71.4 µM)	8 µg/mL (≈ 8.92 µM)	128 µg/mL (≈ 143 µM)	64 µg/mL (≈ 71.4 µM)	8 µg/mL (≈ 8.92 µM)	64 µg/mL (≈ 71.4 µM)	> 128 µg/mL	64 µg/mL (≈ 71.4 µM)

From ChEMBL document CHEMBL4334458, “Design, synthesis and antibacterial evaluation of novel 15-membered 11a-azahomoclarithromycin derivatives with the 1, 2, 3-triazole side chain” (Eur J Med Chem, 2019)
